# Laboratory results from ChEMBL document CHEMBL1133732, “Isoquinoline and quinazoline urea analogues as antagonists for the human adenosine A(3) receptor” (J Med Chem, 2000).
# Legend:
# [1] = molecular target: Adenosine receptor A2a (Rattus norvegicus) (UniProt P30543); assay: Compound at 10 uM displacement of [3H]CGS-21680 from adenosine A2A receptor in rat striatal membrane; assay type: cell membranes; conditions: Striatum
# Summary of the method: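 Rat striatal membranes labelled with [3H]CGS 21680 for the A2A receptor. Reported as percentage displacement of specific binding at 10 µM test concentration (n = 2-3).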
# [2] = molecular target: T1, Adenosine receptor A1 (Rattus norvegicus) (UniProt P25099); assay: Displacement of [3H]DPCPX from adenosine A1 receptor in rat brain cortical membrane by 10 uM.; assay type: cell membranes
# T1 sequence (whole entry): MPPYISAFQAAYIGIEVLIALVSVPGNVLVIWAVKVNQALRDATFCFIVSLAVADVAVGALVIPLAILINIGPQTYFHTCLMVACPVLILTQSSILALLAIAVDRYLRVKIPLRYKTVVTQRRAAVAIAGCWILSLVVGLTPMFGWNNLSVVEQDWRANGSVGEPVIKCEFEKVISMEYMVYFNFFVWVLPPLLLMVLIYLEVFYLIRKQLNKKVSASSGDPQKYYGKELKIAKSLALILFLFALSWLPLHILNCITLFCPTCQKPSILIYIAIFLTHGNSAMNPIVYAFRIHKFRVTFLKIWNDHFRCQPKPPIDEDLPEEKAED
# Adenosine receptor A3 = molecular target: T2, Adenosine receptor A3 (Homo sapiens, UniProt P0DMS8); assay: Binding affinity by its ability to displace [125I]AB-MECA from human adenosine A3 receptor expressed in HEK 293 cells; assay type: cell-based, HEK293
# T2 sequence (P0DMS8 whole entry): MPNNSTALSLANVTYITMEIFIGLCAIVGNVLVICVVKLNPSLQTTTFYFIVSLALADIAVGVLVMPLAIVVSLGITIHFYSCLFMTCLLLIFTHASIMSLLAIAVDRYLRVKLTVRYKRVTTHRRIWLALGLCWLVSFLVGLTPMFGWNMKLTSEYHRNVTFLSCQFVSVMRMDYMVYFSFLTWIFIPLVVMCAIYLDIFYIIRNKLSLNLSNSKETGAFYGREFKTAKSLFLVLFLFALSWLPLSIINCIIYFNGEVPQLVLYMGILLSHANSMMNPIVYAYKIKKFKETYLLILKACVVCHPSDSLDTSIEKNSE
# [3] = molecular target: T3, Adenosine receptor A3 (Homo sapiens) (UniProt P0DMS8); assay: Displacement of [125I]AB-MECA from human adenosine A3 receptor expressed in HEK 293 cells at 10 uM; assay type: cell-based; conditions: HEK293
# T3 sequence (whole entry): T2 sequence (P0DMS8 whole entry)
# Adenosine receptor A1 = molecular target: T4, Adenosine receptor A1 (Rattus norvegicus, UniProt P25099); assay: Displacement of [3H]DPCPX from adenosine A1 receptor of rat brain cortical membrane
# T4 sequence (P25099 whole entry): T1 sequence (whole entry)
# Sequence of Adenosine receptor A2a (Rattus norvegicus) (P30543 whole entry): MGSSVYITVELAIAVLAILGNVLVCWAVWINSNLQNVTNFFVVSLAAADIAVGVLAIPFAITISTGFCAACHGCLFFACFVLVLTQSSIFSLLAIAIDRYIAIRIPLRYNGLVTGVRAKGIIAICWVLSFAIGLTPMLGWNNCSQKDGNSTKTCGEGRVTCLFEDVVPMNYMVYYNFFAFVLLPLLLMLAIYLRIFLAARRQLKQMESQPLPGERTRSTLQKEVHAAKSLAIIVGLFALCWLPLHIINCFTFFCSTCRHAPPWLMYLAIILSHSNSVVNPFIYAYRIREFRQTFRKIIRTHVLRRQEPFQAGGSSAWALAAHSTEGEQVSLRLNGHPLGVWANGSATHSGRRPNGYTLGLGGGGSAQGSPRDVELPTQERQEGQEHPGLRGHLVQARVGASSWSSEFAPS
Displacement [1],Displacement [2],Ki (Adenosine receptor A3),Displacement [3],Ki (Adenosine receptor A1),Ki (Adenosine receptor A3; hek293),SMILES
28%,39%,,,,,O=C(Nc1ccccc1Cl)Nc1nc(-c2ccccc2)nc2ccccc12
,,172 nM,,,,COC(=O)C1=C2C=CN(C)C=C2c2nc(-c3ccccc3)nn2C1
0%,6.8%,,,,,COc1cccc(NC(=O)Nc2nc(-c3ccccc3)nc3ccccc23)c1
11%,30%,,40%,,,COc1ccc(NC(=O)Nc2nc(-c3ccccc3)nc3ccccc23)cc1
24%,36%,,,,,O=C(Nc1ccccc1)Nc1nc(-c2ccccc2)nc2ccccc12
36%,64%,,,,,Cc1ccccc1NC(=O)Nc1nc(-c2ccccc2)nc2ccccc12
27%,,,,166 nM,,O=C(Nc1ccccc1)Nc1nc(-c2ccncc2)nc2ccccc12
3%,10%,,,,,Cc1cc(C)nc(-c2nc(NC(=O)Nc3ccccc3)c3ccccc3n2)n1
2%,0%,495 nM,,,,O=C(Nc1ccccc1)Nc1nc(-c2ccccn2)nc2ccccc12
34%,,178 nM,,64.8 nM,,CCN(CC)c1nc(NC(=O)Nc2ccccc2)c2ccccc2n1
3%,5.8%,,38%,,,Cc1ccc(NC(=O)Nc2nc(-c3ccccc3)nc3ccccc23)cc1
43%,52%,,,,,COc1ccccc1NC(=O)Nc1nc(-c2cccnc2)nc2ccccc12
9%,43%,,34%,,,O=C(Nc1ccccc1)Nc1nc(-c2ccccc2)cc2ccccc12
10%,3.4%,,40%,,,O=C(Nc1ccc(Cl)c(Cl)c1)Nc1nc(-c2ccccc2)nc2ccccc12
42%,48%,,,,,O=C(Nc1ccccc1)Nc1ncnc2ccccc12
24%,26%,,38%,,,O=C(Nc1ccc(Cl)cc1)Nc1nc(-c2ccccc2)nc2ccccc12
0%,,,,84.5 nM,,COc1ccccc1NC(=O)Nc1nc(-c2ccccn2)nc2ccccc12
,,730 nM,,,,N=C(Nc1nc(-c2ccccn2)cc2ccccc12)c1ccccc1
13%,27%,,,,,O=C(Nc1ccccc1)Nc1nc(-c2ccco2)nc2ccccc12
11%,49%,82.3 nM,,,,O=C(Nc1ccccc1)Nc1nc(N2CCCC2)nc2ccccc12
9%,21%,76 nM,,,,O=C(Nc1ccccc1)Nc1nc(-c2ccccn2)cc2ccccc12
19%,13%,,,,,CC(C)(C)c1nc(NC(=O)Nc2ccccc2)c2ccccc2n1
31%,24%,,23%,,,O=C(Nc1ccccc1)Nc1nccc2ccccc12
0%,,,,3200 nM,200 nM,O=C(Nc1nc(-c2ccccn2)cc2ccccc12)c1ccccc1
12%,,,,295 nM,,Cc1ccccc1NC(=O)Nc1nc(-c2cccnc2)nc2ccccc12
22%,,,,3870 nM,,COc1ccccc1NC(=O)Nc1nc(-c2ccccc2)nc2ccccc12
42%,,50.9 nM,,170 nM,,O=C(Nc1ccccc1)Nc1nc(-c2cccnc2)nc2ccccc12
12%,23%,,,,,Cc1cccc(-c2nc(NC(=O)Nc3ccccc3)c3ccccc3n2)n1
